Experimental data as given in ChEMBL document CHEMBL1208735, “6-(4'-Aryloxy-phenyl)vinyl-1,2,4-trioxanes: a new series of orally active peroxides effective against multidrug-resistant Plasmodium yoelii in Swiss mice” (2010).
The source made the active and inactive calls. The rule behind the calls is not given here.

Key:
[1] = tested on: Plasmodium yoelii nigeriensis; assay: Antimalarial activity against multi drug-resistant Plasmodium yoelii nigeriensis infected in Swiss mice (Mus musculus) assessed as protection of patent infection at 96 mg/kg, perorally daily for 4 days measured after 28 days; format: functional, organism-based; set-up: dose 96 mg/kg
How it was run: (§1)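 Colony-bred Swiss mice (25 ± 1 g) inoculated day 0 with 1×10^6 parasitized RBC of P. yoelii nigeriensis (resistant to chloroquine, mefloquine, halofantrine). Five mice per dose. Oral dosing in groundnut oil, 0.1 ml per dose, days 0–3, given as two divided doses daily. Thin blood smears read through day 28. Mice without patent infection by day 28 scored cured, expressed as cured/treated.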

[2] = tested on: Plasmodium yoelii nigeriensis; assay: Antimalarial activity against multi drug-resistant Plasmodium yoelii nigeriensis infected in Swiss mice (Mus musculus) assessed as suppression of parasitaemia level at 96 mg/kg, perorally daily for 4 days; format: functional; conditions: route oral
How it was run: (§2)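 Swiss mice (25 ± 1 g) infected day 0 with 1×10^6 parasitized RBC of multidrug-resistant P. yoelii nigeriensis. Groups of five dosed orally in groundnut oil (0.1 ml per dose), days 0–3, two divided doses daily. Parasitaemia read from thin blood smears on day 4 as % suppression. 100% means no parasites seen in 50 oil-immersion fields. β-Arteether was the positive control.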

[3] = tested on: Plasmodium yoelii nigeriensis; assay: Antimalarial activity against multi drug-resistant Plasmodium yoelii nigeriensis infected in Swiss mice (Mus musculus) assessed as suppression of parasitaemia level at 48 mg/kg, perorally daily for 4 days; format: functional; conditions: route oral; how it was run: as §2
[4] = tested on: Plasmodium yoelii nigeriensis; assay: Antimalarial activity against multi drug-resistant Plasmodium yoelii nigeriensis infected in Swiss mice (Mus musculus) assessed as protection of patent infection at 48 mg/kg, perorally daily for 4 days measured after 28 days; format: functional, organism-based; set-up: dose 48 mg/kg; how it was run: as §1
[5] = tested on: Plasmodium yoelii nigeriensis; assay: Antimalarial activity against multi drug-resistant Plasmodium yoelii nigeriensis infected in Swiss mice (Mus musculus) assessed as suppression of parasitaemia level at 24 mg/kg, perorally daily for 4 days; format: functional; conditions: route oral; how it was run: as §2
[6] = tested on: Plasmodium yoelii nigeriensis; assay: Antimalarial activity against multi drug-resistant Plasmodium yoelii nigeriensis infected in Swiss mice (Mus musculus) assessed as protection of patent infection at 24 mg/kg, perorally daily for 4 days measured after 28 days; format: functional, organism-based; set-up: dose 24 mg/kg; how it was run: as §1

C=C(c1ccc(Oc2cccc3ccccc23)cc1)C1COC2(OO1)C1CC3CC(C1)CC2C3 (stereo unspecified)
Activity [1]: inactive
Activity [2]: 93.15%

C=C(c1ccc(Oc2ccc(-c3ccccc3)cc2)cc1)C1COC2(CCCC2)OO1 (stereo unspecified)
Activity [1]: Active
Activity [2]: 100%
Activity [3]: 100%
Activity [4]: inactive

C=C(c1ccc(Oc2ccc3ccccc3c2)cc1)C1COC2(OO1)C1CC3CC(C1)CC2C3 (stereo unspecified)
Activity [2]: 100%

C=C(c1ccc(Oc2ccccc2)cc1)C1COC2(OO1)C1CC3CC(C1)CC2C3 (stereo unspecified)
Activity [2]: 100%

C=C(c1ccc(Oc2ccccc2)cc1)C1COC2(CCCCC2)OO1 (stereo unspecified)
Activity [2]: 100%

C=C(c1ccc(Oc2ccccc2)cc1)C1COC2(CCCC2)OO1 (stereo unspecified)
Activity [2]: 100%

C=C(c1ccc(Oc2ccc(-c3ccccc3)cc2)cc1)C1COC2(OO1)C1CC3CC(C1)CC2C3 (stereo unspecified)
Activity [2]: 100%

C=C(c1ccc(Oc2ccc3ccccc3c2)cc1)C1COC2(CCCCC2)OO1 (stereo unspecified)
Activity [2]: 100%

C=C(c1ccc(Oc2ccc(-c3ccccc3)cc2)cc1)C1COC2(CCCCC2)OO1 (stereo unspecified)
Activity [1]: inactive
Activity [2]: 84.39%

C=C(c1ccc(Oc2cccc3ccccc23)cc1)C1COC2(CCCC2)OO1 (stereo unspecified)
Activity [5]: 100%
Activity [6]: inactive
Activity [1]: Active
Activity [2]: 100%
Activity [3]: 100%
Activity [4]: Active

CCO[C@H]1O[C@@H]2O[C@@]3(C)CC[C@H]4[C@H](C)CC[C@@H]([C@H]1C)[C@@]24OO3 [ARTEMOTIL]
Activity [5]: 100%
Activity [3]: 100%
Activity [4]: Active

C=C(c1ccc(Oc2cccc3ccccc23)cc1)C1COC2(CCCCC2)OO1 (stereo unspecified)
Activity [1]: inactive
Activity [2]: 92.81%

C=C(c1ccc(Oc2ccc3ccccc3c2)cc1)C1COC2(CCCC2)OO1 (stereo unspecified)
Activity [5]: 100%
Activity [6]: inactive
Activity [1]: Active
Activity [2]: 100%
Activity [3]: 100%
Activity [4]: Active
